For five compounds, inhibition and inhibition of growth results are on record in ChEMBL document CHEMBL3046718, “Synthesis and herbicidal activity of 5-(4-hydroxybenzyl)-2-thioxoimidazolidin-4-one esters” (2011).

Common to all, as to type: functional
Test [1] concerns Stellaria media. Description: Herbicidal activity against Stellaria media at 1000 g/ha treated as pre-emergence under greenhouse condition.
In test [2] the test system is Stellaria media. Description: Herbicidal activity against Stellaria media at 1000 g/ha treated as post-emergence under greenhouse condition.
For test [3], the system named is Triticum aestivum. Description: Herbicidal activity against Triticum aestivum (wheat) assessed as inhibition of root growth at 200 ug/ml relative to control. As to conditions: read-out: GI. Summed up: (§1)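 Seedlings were grown in an illumination incubator from ten Zea mays seeds or five Triticum aestivum seeds per plate, on filter paper wetted with 2 mL of test solution at 200 mg/L. Distilled water served as blank and metazachlor as positive control. Inhibitory ratio (0–100%) was scored against distilled water.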

In test [4] the test system is Setaria viridis. Nature of the test: Herbicidal activity against Setaria viridis (green foxtail) at 1000 g/ha treated as post-emergence under greenhouse condition.
Test [5] deals with Zea mays. Nature of the test: Herbicidal activity against Zea mays (maize) assessed as inhibition of root growth at 200 ug/ml relative to control. Particulars: read-out: GI. Summed up:
as §1

Test [6] deals with Echinochloa crus-galli. Nature of the test: Herbicidal activity against Echinochloa crus-galli (barnyard grass) at 1000 g/ha treated as post-emergence under greenhouse condition.
The test system of test [7] is Echinochloa crus-galli. Description: Herbicidal activity against Echinochloa crus-galli (barnyard grass) at 1000 g/ha treated as pre-emergence under greenhouse condition.
Another test concerns Arabidopsis thaliana. Nature of the test: Herbicidal activity against Arabidopsis thaliana assessed as inhibition of seed germination at 200 ug/ml relative to control. Summed up: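 Five sterilized Arabidopsis thaliana […] per well in 24-well sterile plates, each with 100 μL of test solution at 200 mg/L, grown in an illumination incubator. Distilled water served as blank and metazachlor as positive control. Inhibitory ratio (0–100%) was scored against distilled water.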

Test [8] has as its system Setaria viridis. Description: Herbicidal activity against Setaria viridis (green foxtail) at 1000 g/ha treated as pre-emergence under greenhouse condition.
Test [9] has as its system Zea mays. Nature of the test: Herbicidal activity against Zea mays (maize) assessed as inhibition of height growth at 200 ug/ml relative to control. Particulars: read-out: GI. The procedure, abridged: as §1
The subject of test [10] is Triticum aestivum. Nature of the test: Herbicidal activity against Triticum aestivum (wheat) assessed as inhibition of height growth at 200 ug/ml relative to control. As to conditions: read-out: GI. The procedure, abridged: as §1

Structures are written as SMILES.

With `O=C(Cc1cccc2ccccc12)Oc1ccc(CC2NC(=S)NC2=O)cc1` (configuration not stated), the inhibition at 1000 g/ha in the test with Stellaria media [1] came to 60%; with Stellaria media [2] it was 0%; in the test on Setaria viridis [4], 0%; with Echinochloa crus-galli [6] it was 0%; in the test with Echinochloa crus-galli [7], 50%; in the test on Setaria viridis [8] it was 50%. For the same compound, the inhibition of growth at 200 µg/mL in the test with Triticum aestivum [3] came out at 56.7%; in the test on Zea mays [5], 88%; in the test on Zea mays [9], 77.4%; in the test with Triticum aestivum [10], 100%. Besides, the inhibition at 200 µg/mL in the test with Arabidopsis thaliana is 10%.
Consider `CC(=O)Oc1ccc(CC2NC(=S)NC2=O)cc1` (configuration not stated), for which the inhibition of growth at 200 µg/mL is 20.9% with Triticum aestivum [3], -6.7% in the test on Zea mays [5], -14.5% in the test with Zea mays [9] and -3.6% in the test with Triticum aestivum [10]. Further, the inhibition at 200 µg/mL with Arabidopsis thaliana was found to be 10%.
For the compound `O=C(Oc1ccc(CC2NC(=S)NC2=O)cc1)c1ccc(F)cc1` (configuration not stated), the inhibition of growth at 200 µg/mL is -8.5% with Triticum aestivum [3], 66.3% in the test with Zea mays [5], 32.8% in the test with Zea mays [9] and -22.9% in the test on Triticum aestivum [10]. Further, the inhibition at 200 µg/mL in the test with Arabidopsis thaliana came out at 20%.
Regarding `O=C(Oc1ccc(CC2NC(=S)NC2=O)cc1)c1ccc([N+](=O)[O-])cc1` (configuration not stated), the inhibition at 1000 g/ha in the test with Stellaria media [1] is 60%; in the test with Stellaria media [2], 0%; in the test on Setaria viridis [4] it was 0%; in the test with Echinochloa crus-galli [6], 0%; in the test with Echinochloa crus-galli [7] it was 50%; in the test on Setaria viridis [8], 50%. For the same compound, the inhibition of growth at 200 µg/mL in the test with Triticum aestivum [3] is -25.8%; in the test with Zea mays [5], 100%; in the test on Zea mays [9] it was 100%; in the test on Triticum aestivum [10], -24.6%. Besides, the inhibition at 200 µg/mL in the test on Arabidopsis thaliana came out at 40%.
On to `Cc1cccc(C)c1N(Cn1cccn1)C(=O)CCl` [METAZACHLOR], for which the inhibition of growth at 200 µg/mL in the test with Triticum aestivum [3] was found to be 77.7%; in the test with Zea mays [5], 83%; with Zea mays [9] it was 79%; in the test on Triticum aestivum [10] it was 78.6%. For the same compound, the inhibition at 200 µg/mL with Arabidopsis thaliana was determined as 70%.
